Results on one molecule are retold here after ChEMBL document CHEMBL3526009, “Breast cancer resistance protein (ABCG2) determines distribution of genistein phase II metabolites: reevaluation of the roles of ABCG2 in the disposition of genistein” (Drug Metab Dispos, 2012).

Series [1] is described as follows: Stability in potassium phosphate buffer at pH 7.4 up to 4 hrs. Format: physicochemical. To be noted: pH 7.4, 4 h. In outline: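 Negative control run under the blood-incubation conditions but in 50 mM potassium phosphate buffer, pH 7.4, instead of blood. Genistein glucuronides (G-7-G plus G-4′-G, with aglycone) or sulfates (G-7-S plus G-4′-S, with aglycone) held at 37°C in a shaking water bath up to 4 h. Sampled at 0, 60, 120 and 240 min and read by UPLC-MS/MS.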

Series [2] is described as follows: Biliary excretion in BCRP-/- mouse treated with genistein measured after 2.5 hrs post intestinal perfusion by UPLC-MS/MS analysis. Format: ADME, Bile. To be noted: in vivo, other. A digest of the protocol: (§1)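 Gallbladder bile taken after 2.5 h of simultaneous small intestine/colon perfusion with 10 μM genistein (HBSS pH 7.4, 0.191 ml/min) in FVB or Bcrp1(−/−) mice (n = 4). Bile diluted 20-fold in HBSS, daidzein internal standard in acetonitrile added, dried and reconstituted. Genistein and conjugates quantified by UPLC-MS/MS.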

In another series the test system is Blood. The series is described as follows: Stability in Wistar rat blood at 3 uM up to 4 hrs by UPLC-MS/MS analysis. Format: ADME, tissue-based. In outline: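 Genistein glucuronide mixture (G-7-G plus G-4′-G, 3 μM) with 3.8 μM genistein incubated in fresh rat whole blood, 37°C shaking water bath. Sampled at 0, 60, 120 and 240 min. Reaction stopped with acetonitrile containing daidzein internal standard. Genistein and conjugates quantified by UPLC-MS/MS using multiple reaction monitoring. n = 3.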

The nature of series [3]: Biliary excretion in wild-type FVB mouse treated with genistein measured after 2.5 hrs post intestinal perfusion by UPLC-MS/MS analysis. Format: ADME, Bile. To be noted: in vivo, other. In outline: as §1

With `O=C(O)[C@H]1O[C@@H](Oc2cc(O)c3c(=O)c(-c4ccc(O)cc4)coc3c2)[C@H](O)[C@@H](O)[C@@H]1O`, the Stability entry (in series [1]; in the series on Blood) was “Stable” each time. The Drug excretion result in series [2] and in series [3] was “metabolite_detected” throughout.
